Here are results for one molecule from ChEMBL document CHEMBL5104213, “Evaluation of the effect of a cell penetrating peptide (TAT) towards tailoring the targeting efficacy and tumor uptake of porphyrin” (RSC Med Chem, 2022).

Data set [1] can be described thus: Drug uptake in liver of iv dosed Swiss mouse infected with mouse HSDM1C1 cells administered with radiolabeled Gallium-68 measured after 30 mins. It is filed as ADME, organism-based. The note with it: in vivo, 0.5 h. The gist of the method:
(§1)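 Fibrosarcoma grown from ~10⁶ HSDM1C1 cells injected subcutaneously on the dorsum, used at ~1 cm tumour diameter; 20–25 g Swiss mice. ⁶⁸Ga-labelled, Sep-Pak-purified preparation (~100 μCi, 3.7 MBq, 150 μL, saline) given i.v. via tail vein. Killed by CO₂ at 30 or 60 min, n = 3; blood by cardiac puncture, organs excised, washed, weighed and counted by NaI(Tl); % IA per g.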

Data set [2] can be described thus: Drug uptake in lung of iv dosed Swiss mouse infected with mouse HSDM1C1 cells administered with radiolabeled Gallium-68 measured after 60 mins. The data set is classed as ADME, organism-based. The note with it: in vivo, 1 h. The gist of the method:
as §1

Data set [3] relates to A549. In words: Cytotoxicity against human A549 cells assessed as cell growth inhibition at 0.5 uM incubated for 24 hrs under light exposure by MTT assay. The data set is classed as functional, cell-based. The gist of the method:
(§2)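 A549 plated as for MTT, incubated with compound (0.5 or 1 μM) for 6 h, then irradiated by LED at 42 W m⁻² for 90 min (0.02 kJ cm⁻²). Cells then held 18 h at room temperature and assayed by MTT. Controls were light without compound and compound without light.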

A short description of data set [4]: Drug uptake in blood of iv dosed Swiss mouse infected with mouse HSDM1C1 cells administered with radiolabeled Gallium-68 measured after 30 mins. The note with it: in vivo, 0.5 h. It is filed as ADME, organism-based. The gist of the method:
as §1

Data set [5] is described as follows: Drug uptake in spleen of iv dosed Swiss mouse infected with mouse HSDM1C1 cells administered with radiolabeled Gallium-68 measured after 60 mins. The data set is classed as ADME, organism-based. The note with it: in vivo, 1 h. The gist of the method: as §1
Data set [6] in a line: Drug uptake in spleen of iv dosed Swiss mouse infected with mouse HSDM1C1 cells administered with radiolabeled Gallium-68 measured after 30 mins. It is filed as ADME, organism-based. The note with it: in vivo, 0.5 h. The gist of the method:
as §1

Data set [7] in a line: Drug uptake in kidney of iv dosed Swiss mouse infected with mouse HSDM1C1 cells administered with radiolabeled Gallium-68 measured after 60 mins. It is filed as ADME, organism-based. The note with it: in vivo, 1 h. The gist of the method: as §1
Data set [8] in a line: Octanol-water partition coefficient, logP of the compound. The data set is classed as physicochemical. The gist of the method:
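⁶⁸Ga-labelled preparation (100 μL) added to octanol (1.0 mL) and water (900 μL), mixed, centrifuged 2500 rpm for 5 min. Aliquots of each layer counted by NaI(Tl); log P taken as log of organic/aqueous count ratio.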

Data set [9] is described as follows: Drug uptake in tumor of iv dosed Swiss mouse infected with mouse HSDM1C1 cells administered with radiolabeled Gallium-68 measured after 60 mins. It is filed as ADME, organism-based, Neoplasm. The note with it: in vivo, 1 h. The gist of the method: as §1
The test system of data set [10] is A549. In words: Cytotoxicity against human A549 cells assessed as cell growth inhibition at 1 uM incubated for 24 hrs under light exposure by MTT assay. The data set is classed as functional, cell-based. The gist of the method:
as §2

Data set [11] relates to A549. In words: Cytotoxicity against human A549 cells assessed as cell growth inhibition at 0.5 to 10 uM incubated for 24 hrs under dark condition by MTT assay. The note with it: dose 0.5-10 µM, DDE = dose-dependent effect. It is filed as functional, cell-based. The gist of the method:
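A549 in DMEM/10% FBS, 7 × 10³ cells/well seeded, overnight at 37 °C, 5% CO₂; treated at 0.5, 1, 2.5, 5, 10 μM without light, buffer control, n = 6. After 24 h, MTT added to a final 0.5 mg mL⁻¹ for 4 h; formazan dissolved in DMSO, A570 read with 660 nm reference; % dead cells calculated against vehicle control.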

A short description of data set [12]: Drug uptake in tumor of iv dosed Swiss mouse infected with mouse HSDM1C1 cells administered with radiolabeled Gallium-68 measured after 30 mins. The note with it: in vivo, 0.5 h. It is filed as ADME, organism-based, Neoplasm. The gist of the method:
as §1

Data set [13] can be described thus: Drug uptake in liver of iv dosed Swiss mouse infected with mouse HSDM1C1 cells administered with radiolabeled Gallium-68 measured after 60 mins. It is filed as ADME, organism-based. The note with it: in vivo, 1 h. The gist of the method: as §1
A short description of data set [14]: Drug uptake in kidney of iv dosed Swiss mouse infected with mouse HSDM1C1 cells administered with radiolabeled Gallium-68 measured after 30 mins. It is filed as ADME, organism-based. The note with it: in vivo, 0.5 h. The gist of the method: as §1
A short description of data set [15]: Drug uptake in blood of iv dosed Swiss mouse infected with mouse HSDM1C1 cells administered with radiolabeled Gallium-68 measured after 60 mins. It is filed as ADME, organism-based. The note with it: in vivo, 1 h. The gist of the method:
as §1

Data set [16] is described as follows: Drug uptake in lung of iv dosed Swiss mouse infected with mouse HSDM1C1 cells administered with radiolabeled Gallium-68 measured after 30 mins. The data set is classed as ADME, organism-based. The note with it: in vivo, 0.5 h. The gist of the method: as §1
For data set [17], the system named is A549. In words: Cytotoxicity against human A549 cells assessed as cell growth inhibition incubated for 24 hrs under light exposure by MTT assay. It is filed as functional, cell-based. The note with it: A549, 24 h. The gist of the method: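 Photocytotoxicity IC₅₀ determination in A549 cells: 6 h compound exposure at 0.1, 0.5, 1, 2.5, 5.0, 10.0, 20.0 μM, then LED light dose of 0.02 kJ cm⁻² and 18 h post-irradiation incubation before MTT read-out. % cell death plotted against log concentration (nM) to derive IC₅₀.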

Calls of active or inactive are those of the source. The calls are words filed in the database; no cut-off is given here.

On to `O=C(O)COc1ccc(-c2c3nc(c(-c4ccc(OCC(=O)O)cc4)c4ccc([nH]4)c(-c4ccc(OCC(=O)O)cc4)c4nc(c(-c5ccc(O)cc5)c5ccc2[nH]5)C=C4)C=C3)cc1`, for which the Ct in data set [1] turned out to be 23.46%; in data set [2] it was 5.33%; in [4] it was 9.97%; in data set [5], 3.23%; in data set [6], 5.52%; in [7], 3.35%. For the same molecule, the Ct in data set [9] is given as 2.45%; in data set [12], 2.53%; in data set [13], 15.11%; in [14], 4.78%; in [15] it was 6.87%; in data set [16], 8.87%. For the same molecule, the result in the data set with A549 [3] and with A549 [10] was Active. The molecule also had a logP in [8] of -1.54. The Activity entry with A549 [11] is “Dde”. For the same molecule, the IC50 in the data set on A549 [17] amounted to 5.65 µM.
